# Wnt bcat act: activators of Wnt/beta-catenin signaling; hit rate 1.2% among 300,000; Wnt/beta-catenin reporter cell assay, activator, plate reader; activation, % at 9.35 µM; in the data active means activation above about 30%, passing the limit was not always enough; inconclusive means no clear call, values can overlap the other calls;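 further: 0% = neutral control wells and 100% = positive control wells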
# ERAP1 inh: inhibitors of human ERAP1 aminopeptidase. Q9NZ08. recombinant ERAP1, Leu-AMC fluorescence, 60 min. inhibition, % at 10.7 µM. hit rate 0.15% among 340,000. AID 652197;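 active means mean replicate inhibition of at least 30%, or all replicates individually reaching that 30% level; inactive means mean below 30% and not every replicate reaching it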;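 further: 0% = neutral control wells and 100% = L-leucinethiol positive control wells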
# Target sequence (Q9NZ08 whole entry, looked up): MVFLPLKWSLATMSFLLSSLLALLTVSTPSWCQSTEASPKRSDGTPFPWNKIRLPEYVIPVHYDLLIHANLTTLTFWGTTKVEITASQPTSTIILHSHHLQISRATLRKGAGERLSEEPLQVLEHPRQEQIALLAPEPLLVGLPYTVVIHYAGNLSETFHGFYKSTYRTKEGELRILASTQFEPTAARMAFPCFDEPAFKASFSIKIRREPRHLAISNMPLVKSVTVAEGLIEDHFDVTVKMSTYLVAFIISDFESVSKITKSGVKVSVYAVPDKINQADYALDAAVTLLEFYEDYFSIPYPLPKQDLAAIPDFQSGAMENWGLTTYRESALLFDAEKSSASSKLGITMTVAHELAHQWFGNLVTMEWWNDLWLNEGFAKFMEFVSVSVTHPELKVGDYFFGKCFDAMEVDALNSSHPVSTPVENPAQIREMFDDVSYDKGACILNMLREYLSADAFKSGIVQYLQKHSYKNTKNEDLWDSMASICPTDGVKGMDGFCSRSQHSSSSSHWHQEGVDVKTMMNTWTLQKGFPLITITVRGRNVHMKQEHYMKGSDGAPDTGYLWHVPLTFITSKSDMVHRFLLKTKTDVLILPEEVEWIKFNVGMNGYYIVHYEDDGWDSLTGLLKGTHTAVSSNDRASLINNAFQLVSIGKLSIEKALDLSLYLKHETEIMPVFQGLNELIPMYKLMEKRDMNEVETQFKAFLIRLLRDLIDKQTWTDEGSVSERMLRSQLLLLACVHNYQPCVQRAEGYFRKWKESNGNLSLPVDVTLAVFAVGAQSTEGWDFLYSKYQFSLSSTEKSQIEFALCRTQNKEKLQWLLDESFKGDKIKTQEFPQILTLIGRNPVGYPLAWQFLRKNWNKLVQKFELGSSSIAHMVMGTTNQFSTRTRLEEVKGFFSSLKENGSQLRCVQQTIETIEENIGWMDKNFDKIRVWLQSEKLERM
# esBAF inh: blocks esBAF chromatin remodeling in mouse ES cells. Bmi1-luciferase knock-in reporter, 24 h; 100% = twice the neutral-well signal. reporter increase, % at 12.5 µM. hit rate 2% among 350,000. AID 602393; in the data active means activation above about 40%; inconclusive means no clear call, values can overlap the other calls;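 further: 0% = median of the plate's neutral control wells and 100% = double that signal; a rise in the Bmi1 reporter signal indicates esBAF inhibition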
# Cneo AK release: Cryptococcus neoformans lysis via adenylate kinase release; C. neoformans lysis, adenylate kinase release luminescence, 4 h; normalised: neutral wells 0, clomiphene wells 100; AID 651654; lysis activity, % at 15 µM; hit rate 0.2% among 360,000;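 active means mean lysis activity across replicates of at least 80%, whatever share of replicates individually reach that level; inactive means mean lysis activity below 80%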
#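 Material: C. neoformans cells | Amount: Yeast cell density of 5 × 10^6 cells/mL | Medium: Fresh YPD growth medium | Dosing: Single dose | Times: Static 4 h at 37 °C with compound, 1 h detection | Detection: AK luminescence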
# Env fusion inh: blocks HIV Env-driven cell-cell fusion; inhibition, % at 12.3 µM; hit rate 1.1% among 360,000; HeLa-JRFL Env/CEM21 cell fusion, luciferase; AID 651610;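 active means mean replicate inhibition score of at least 50 and every replicate individually at or above 50; inconclusive means only one of the two criteria met; inactive means mean below 50 and not all replicates reaching 50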;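 further: 0% = plate neutral controls and 100% = maraviroc near 300 nM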
# MITF TRPM1 HTS: MITF TRPM1 promoter activation in melanoma cells; activation, % at 12.5 µM; hit rate 0.75% among 300,000; AID 588334; SK-MEL-5 TRPM1-promoter luciferase, 24 h; % of positive control, neutral wells = 0;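 active means mean activation of at least 80% with every replicate also reaching 80%; inconclusive means mean reaches 80% but some replicate falls short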;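 further: 0% = neutral control wells and 100% = parthenolide positive control wells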
# Numbers without * were called inactive; ? = inconclusive; . = not tested or not shown; [ ] = remark or other dose. This is a sample that favours compounds with a hit; in the whole collection about 3.5% have one here.
SMILES,Wnt bcat act,ERAP1 inh,esBAF inh,Cneo AK release,Env fusion inh,MITF TRPM1 HTS
O=C(CCCc1cccs1)Nc1nc2c(s1)CCCC2,.,.,53*,-3,-83,.
O=C(COc1ccccc1F)Nc1ccc2c(c1)CCC2,43*,2,18,-2,-58,.
O=C(c1cc(COc2cccc(C(F)(F)F)c2)on1)N1CCCC1,-1,2,70*,0,-19,.
CCCOC(=O)c1ccc2c(c1)C(=O)N(c1ccccc1)C2=O,.,.,58*,2,.,-4
Cc1ccc(C(=O)NCCn2cc(SCC(=O)N3CCOCC3)c3ccccc32)cc1,-4,4,53*,3,-27,.
C[C@@H]1CCCCO[C@@H](CN(C)CC2CC2)[C@H](C)CN([C@@H](C)CO)C(=O)c2cc(NC(=O)NC3CCCCC3)ccc2O1,.,0,0,10,-12[16.7 µM],.
CC(=O)Nc1ccc(NC(=O)C(C)OC(=O)C2CCC2)cc1 (stereo unspecified),-3,1,-3,-1,11,1
C/C=C/c1ccc([C@H]2[C@@H](CO)N3C(=O)CN(C(=O)Nc4cccc(OC)c4)C[C@@H]23)cc1,.,2,.,.,.,.
Cc1nc(CSc2ccc(Cl)cc2)cc(NCc2ccccc2)n1,.,.,2,6,.,5
CO[C@@H]1CN(C)C(=O)c2cc(NC(=O)C3CCCC3)ccc2OC[C@@H](C)N(S(C)(=O)=O)C[C@@H]1C,.,-1,1,0,.,.
C[C@H](CO)N1C[C@H](C)[C@@H](CN(C)Cc2ccc(-c3ccccc3)cc2)Oc2c(NC(=O)c3ccncc3)cccc2C1=O,-3,6,-4,0,-3,-17
CNc1ccc(/C=C(\C#N)c2ccccn2)cc1[N+](=O)[O-],14,-2,74*,-6,-17,?
O=C(C#Cc1ccccc1)Nc1ccc(F)cc1,8,0,49*,-2,-40,.
CCN(CC)c1ccc2cc(C(=O)c3cccs3)c(=O)oc2c1,0,-5,72*,-8,-198,.
Fc1ccccc1CSc1ncnc2c1ncn2C1CCCO1 (stereo unspecified),0,0,69*,1,-42,59
Cc1ccc(NC(=O)CCNC(=O)c2ccc(Cl)cc2)nc1,11,2,38,1,-320,50
Cn1c(Nc2ccc(F)cc2)nc2ccccc21,1,-1,-9,0,-38,.
CCCCOc1ccc2c(c1)C(=O)c1cc(O)ccc1-2,14,2,.,.,-90,86*
C/C(=C\c1ccc(C(=O)O)cc1)c1ccc2c(c1)C(C)(C)CCC2(C)C,-9,.,46*,2,31,8
O=C(C[C@H]1C=C[C@@H](NC(=O)Nc2ccccc2F)[C@@H](CO)O1)NCc1ccccc1,.,-8,.,.,.,.
CC(=O)c1sc2c(c1OC(=O)c1ccccc1)c(=O)n(-c1ccccc1)c(=S)n2-c1ccccc1,-1,-2,.,.,62*,-31
Cc1ccc(N/C=C/C(=O)c2cccs2)cc1C,4,9,.,-1,-314,3
COC(=O)c1ccc(NC(=O)Cn2nnc3ccccc32)cc1,24,.,71*,0,.,54
Cc1occc1C(=O)N/N=C/c1ccc(Br)s1,11,-10,30,1,-29,49
C[C@@H]1CN([C@@H](C)CO)C(=O)Cc2cc(NS(=O)(=O)c3cccs3)ccc2O[C@H]1CN(C)Cc1ccc(C(=O)O)cc1,.,2,3,-2,4[16.7 µM],.
SMILES,Wnt bcat act,ERAP1 inh,esBAF inh,Cneo AK release,Env fusion inh,MITF TRPM1 HTS
O=C(Nc1ccccc1)c1ccccc1O,.,.,51*,0,-72,.
C#CCN(C(=O)c1ccc(OC2CCN(C(=O)CCOC)CC2)cc1)C1CCCCC1,1,0,-3,103*,6,-9
Cc1cccc(NC(=O)CN2C(=O)N/C(=C\c3ccc(N4CCOCC4)cc3)C2=O)c1,9,4,59*,-3,.,15
O=C(Nc1ccccc1)N1CC(=O)N2[C@H](C1)[C@H](c1ccc(C#Cc3cccnc3)cc1)[C@@H]2CO,.,1,.,.,.,.
Nn1c(SCCOc2ccccc2)nnc1-c1cccnc1,0,10,.,-4,-4,2
Cc1ccc(S(=O)(=O)Nc2cccc3c2O[C@H](CN(C)C(=O)Nc2ccc4c(c2)OCO4)[C@H](C)CN([C@H](C)CO)C3=O)cc1,.,1,72*,0,.,.
O=C(Nc1nc2ccc(Cl)cc2s1)c1ccc(Br)o1,10,.,62*,-1,.,59
